LMPTP block: LMPTP (human) inhibition | actives 0.22% (n = 360,000) | inhibition, % at 20 µM | recombinant LMPTP-A, OMFP fluorogenic substrate, fluorescence intensity | AID 651560 | P24666;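 active = compounds that cut the enzyme signal by at least half of the control window in the single-dose screen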
Target sequence (P24666 whole entry, looked up): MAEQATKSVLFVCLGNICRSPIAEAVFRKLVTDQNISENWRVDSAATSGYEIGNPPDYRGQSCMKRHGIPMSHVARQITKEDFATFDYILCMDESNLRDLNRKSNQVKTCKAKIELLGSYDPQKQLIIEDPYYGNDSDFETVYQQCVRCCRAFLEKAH
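material = LMPTP-A | quantity = 0.625 nM enzyme | reagent = OMFP substrate, 400 µM final | buffer or medium = Bis-Tris pH 6.0, DTT, detergent | detection = endpoint fluorescence intensity from OMFP dephosphorylation | dosing = single 20 µM dose | read-out basis = % inhibition relative to no-enzyme and uninhibited control wells | control set = no-enzyme and uninhibited controls | timing = 50 min at room temperature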
Pemphigus Ab inh: human desmoglein-3 autoantibody binding inhibition | DSG3-coupled beads, scFv-anti-DSG3-GFP binding, flow cytometry; stronger effect = lower value | binding (percent of control), % at 10 µM | actives 0.48% (n = 310,000) | AID 588358;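 active = binding more than 3 SD below its plate's average and above zero; inconclusive = below that plate limit but binding exactly zero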;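 also: hits lower antibody fragment binding to DSG3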
STEP block: inhibitors of human striatal-enriched phosphatase STEP; AID 588621; P54829; actives 0.25% (n = 360,000); recombinant STEP, OMFP fluorogenic substrate, fluorescence; inhibition, % at 20 µM;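 active = inhibition at 20 µM, scaled per plate between control wells, above about 37%, limit read from the data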
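material = STEP tyrosine phosphatase | reagent = fluorogenic phosphatase substrate OMFP at 25 µM final | doses = single compound dose of 20 µM, 1% DMSO final | schedule = 20 min reaction, room temperature, in the dark | measured by = fluorescence, 480/540 nm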
SUMO1 PPI mod: SUMO1-SIM interaction modulation | P63165 | SUMO1 binding to a labelled peptide, TR-FRET, 1 h | actives 0.33% (n = 360,000) | inhibition, % at 20 µM | AID 602429; in the data active = inhibition above about 37%
Target sequence (P63165 whole entry, looked up): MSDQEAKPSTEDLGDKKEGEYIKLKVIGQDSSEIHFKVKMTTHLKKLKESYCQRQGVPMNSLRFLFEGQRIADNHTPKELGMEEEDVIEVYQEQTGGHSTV
Scp-1 inhibitor: inhibitors of human Scp-1 phosphatase; Q9GZU7; Recombinant Scp1, phosphopeptide, malachite green phosphate absorbance; inhibition, % at 20 µM; actives 0.88% (n = 340,000); AID 493091;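 active = inhibition above about 50% at 20 µM, limit read from the data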
Target sequence (Q9GZU7 76-261 limits assumed): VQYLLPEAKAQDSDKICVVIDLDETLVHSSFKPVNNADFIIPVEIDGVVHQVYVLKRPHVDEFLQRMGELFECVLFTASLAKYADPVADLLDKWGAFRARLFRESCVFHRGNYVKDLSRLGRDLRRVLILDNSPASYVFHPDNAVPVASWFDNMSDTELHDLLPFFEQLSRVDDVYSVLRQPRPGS
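Material – SCP-1 phosphatase catalytic domain, residues 76-261 · Buffer or medium – Acidic Tris acetate buffer with magnesium and detergent · Also added – Phospho 17-mer peptide substrate · Compound – single 20 µM dose, 1% DMSO · Times – 45 min room-temperature reaction, 5 min colour, 30 min stabiliser · Technique – Phosphate-binding colour reagent, absorbance read at 630 nm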
Scp-1 conf: Scp-1 (human) inhibition, single-dose confirmed; shares compounds with Scp-1 inhibitor; recombinant SCP-1 catalytic domain, phosphate release, malachite green absorbance; inhibition, % at 20 µM; actives 61% (n = 2,500); AID 540281
Scp-1 MG ctr: counter-screen for Scp-1 inhibitors: colorimetric interference; apparent inhibition (interference), % at 20 µM; 2,500 tested, under 10 active; shares compounds with Scp-1 inhibitor; Colorimetric interference counterscreen, malachite green absorbance 630 nm;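 also: compounds added after enzyme reaction finished so only phosphate colour detection is probed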
Scp1 DSF: validation of human Scp-1 inhibitors by thermal shift binding | shares compounds with Scp-1 inhibitor | Recombinant SCP1, Sypro Orange thermal shift Tm | thermal shift relative to vanadate control, % at 40 µM | actives 25% (n = 1,500) | AID 540329;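 active = substances whose mean melting-temperature shift, as a percentage of the reference inhibitor's shift, reaches about 5.3%, limit read from the data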
Hits are given with their value; i = inactive; ? = inconclusive; nt = no result given; ! = not active in a repeat. Hits are enriched below; roughly 1.7% of the tested compounds scored in any of these assays.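 The calls were made as follows, unless noted: active = inhibition of at least 30% at 20 µM; inactive = the rest.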

SMILES	LMPTP block	Pemphigus Ab inh	STEP block	SUMO1 PPI mod	Scp-1 inhibitor	Scp-1 conf	Scp-1 MG ctr	Scp1 DSF
C/C(=N\Nc1ccc(C(F)(F)F)cn1)c1ccc(S(=O)(=O)NCc2ccco2)cc1	i	i	i	i	59	i	i	nt
COC(=O)C1=C(C)N(Cc2ccccc2)C(=NCCc2ccccn2)N[C@H]1c1cccc(F)c1	i	i	i	i	59	i	i	nt
Cc1cc(C=O)c(C)n1-c1cc(C(=O)O)cc(C(=O)O)c1	i	i	i	i	54.6	51.6	i	i
O=C(C[n+]1ccc(C(=O)c2ccccc2)cc1)Nc1ccccc1OC(F)F	i	i	i	i	83	i	i	nt
CC(=O)c1ccc2c(c1)C1C=CCC1C(c1ccncc1)N2 (stereo not given)	i	i	i	i	i	nt	nt	nt
Cn1cccc/c1=N\c1cccc[n+]1C	i	i	i	i	107	i	i	nt
Cc1ccc(NC(=O)c2oc3ccccc3c2COC(C)C)cc1S(=O)(=O)N1CCOCC1	i	i	i	i	i	nt	nt	nt
CCCCC(CC)CO (stereo not given)	i	nt	i	i	i	nt	nt	nt
CSc1ncccc1C(=O)N(C)CC(=O)Nc1cccc(F)c1	i	i	i	i	i	nt	nt	nt
O=C1CC(=O)N2N=C(c3ccc([N+](=O)[O-])cc3)SC2=N1	i	i	i	i	69	68	i	6.2
c1ccc(COc2ncnc3c2ncn3CCCNCc2ccc3c(c2)OCO3)cc1	i	i	i	i	i	nt	nt	nt
O=C1C2C3C=CC(C4CC34)C2C(=O)N1/N=C/c1ccc(-c2ccc([N+](=O)[O-])cc2)o1 (stereo not given)	i	i	i	i	i	nt	nt	nt
Cc1ccc(CNC(=O)CCS(=O)(=O)c2ccc3nc(C)sc3c2)cc1	i	i	i	i	i	nt	nt	nt
Nc1nc(SCc2ccc(Cl)cc2Cl)nc2nc3c(cc12)CCCC3	i	i	i	i	97.1	75.8	i	i
Cc1nnc(SCC(=O)Nc2nsc(-c3ccc(Cl)cc3)n2)s1	i	i	i	i	70	43	i	i
COc1ccc(N(CC2CO2)S(=O)(=O)c2ccc(C)cc2)cc1 (stereo not given)	i	nt	i	i	i	nt	nt	nt
Cc1cc(=O)oc2cc(OCC(=O)N3c4ccccc4NC(=O)C3(C)C)ccc12	i	i	i	i	61.6	42.1	i	i
C/C(N)=C(/C#N)C(=O)CSc1nnc(NC(C)C)s1	i	i	i	i	91	64	i	i
CCOC(=O)c1ccc2c(c1)n(CCO)c(C)[n+]2CC	i	?	i	i	i	nt	nt	nt
O=C(N/N=C/c1ccc(OC(=O)c2cccs2)cc1)c1ccc(F)cc1	i	i	i	i	70	64	i	i
COc1ccc(-c2nonc2NC(=O)c2ccco2)cc1OC	i	i	i	i	58	i	i	nt
O=C(NCc1ccc2c(c1)OCO2)c1cc2c(s1)CSC2	i	i	i	i	i	nt	nt	nt
O=C(Nc1cccc2ncccc12)c1ccccc1Cl	i	i	i	i	98	i	i	nt
Cn1cccc1CC(=O)N/N=C/C=C/c1ccco1	i	i	i	i	69	40	i	i
Cc1ccc[n+](CC(=O)Nc2cc(C(F)(F)F)ccc2N2CCOCC2)c1	i	i	i	i	55	i	i	nt
SMILES	LMPTP block	Pemphigus Ab inh	STEP block	SUMO1 PPI mod	Scp-1 inhibitor	Scp-1 conf	Scp-1 MG ctr	Scp1 DSF
N=C1S/C(=C\c2ccco2)C(=O)N1c1ccc2c(c1)OCO2	i	i	i	i	79	46	i	i
COc1ccc(O)cc1CN1CCN(c2ncc(Cc3ccccc3)cn2)CC1	i	nt	nt	i	nt	nt	nt	nt
COc1ccccc1-c1nnc2sc(-c3cnccn3)nn12	i	i	i	i	70	56	i	5.8
O=C(CCCc1ccccc1)Nc1cccc2c1CCCC2	i	nt	i	i	i	nt	nt	nt
COc1ccc(/C=C/C(=O)OCc2cc(=O)n3c(n2)sc2ccccc23)cc1	i	i	i	i	i	nt	nt	nt
Cc1cc(=O)oc2cc(NC(=S)NNC(=O)c3c(Cl)cnn3C)ccc12	i	nt	i	i	70.5	67.3	i	i
O=C(N/N=C\c1cccnc1)c1cc(-c2ccc(Cl)s2)[nH]n1	i	i	i	i	62	53	i	i
CCN(CC)C(=O)c1ccccc1NC(=O)c1ccccc1C	i	i	i	i	i	nt	nt	nt
O=C(CCNC(=O)Cn1ccc2ccccc2c1=O)NCC1CCCC1c1ccccc1 (stereo not given)	i	i	i	i	i	nt	nt	nt
CC(=O)Nc1nonc1-c1nc2ccccc2n1Cc1ccccc1	i	i	i	i	i	nt	nt	nt
O=C(Nc1ccc(S(=O)(=O)Nc2nccs2)cc1)c1nn(-c2ccccc2)ccc1=O	i	i	i	i	75	71	i	6.8
Cc1ccc(OCCNC(=O)Cc2ccc(S(=O)(=O)N3CCOCC3)s2)cc1	i	i	i	i	i	nt	nt	nt
O=c1nc2cccc3c2=c(/c1=C(\O)c1ccccc1)c1ccccc1c3=O	i	i	i	i	72	58	i	i
O=C(CN1C(=O)N/C(=C\c2ccccc2OCc2ccc(C(=O)O)cc2)C1=O)Nc1ccc(F)cc1	i	nt	i	i	70	65	i	i
O=C(CSc1nc2[nH]ncc2c(=O)[nH]1)Nc1ccccc1F	i	i	i	i	i	nt	nt	nt
COc1ccc(NC(=O)c2ccc3c(c2)CCN3S(=O)(=O)c2ccccc2)c(OC)c1	i	nt	i	i	60.5	i	i	nt
COc1cccc(CC(=O)OCC(=O)Nc2c(C)nn(-c3ccccc3)c2C)c1	i	i	i	i	i	nt	nt	nt
COc1ccc(S(=O)(=O)NCCSC(C)(C)C)c(Cl)c1Cl	i	i	i	i	60	34	i	i
CN(Cc1ccccc1)C(=O)COC(=O)C1CCN(S(=O)(=O)c2cccs2)CC1	i	i	i	i	i	nt	nt	nt

Screening data: PubChem BioAssay, several laboratories
